Tested on: RAW264.7
Test: Antiinflammatory activity in mouse RAW264.7 cells assessed as inhibition of LPS-stimulated nitric oxide production pretreated for 2 hrs before LPS challenge measured after 18 hrs by Griess method
Type: functional, cell-based
Outline: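 Murine RAW264.7 macrophages are stimulated with LPS, and NO released into the medium is measured. The read-out is an IC50.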

Row | IC50 | Compound
1 | > 10 µM | CCO[C@]12OC(=O)C(C)=C1C1=C3[C@@](C)(C2=O)[C@@H]2C[C@@H]2[C@@]3(O)C[C@@H]2[C@]13OC(=O)C1=C3C[C@H]3[C@](O)(COC(=O)/C(C)=C/COC(=O)CCC(=O)OC1)[C@H]1C[C@H]1[C@]23C
2 | 0.22 µM | CC1=C2C3=C4C(=C[C@@H]5[C@]36OC(=O)C3=C6C[C@H]6[C@](O)(COC(=O)/C(C)=C/COC(=O)CCC(=O)OC3)[C@H]3C[C@H]3[C@]56C)[C@H]3C[C@H]3[C@]4(C)[C@@H](O)[C@@]2(O)OC1=O
3 | > 10 µM | C=C1CC[C@H]2C(C)(C)[C@@H](O)CC[C@]2(C)[C@H]1C/C=C(\C)C=O
4 | > 10 µM | C=C1C[C@@H](O)[C@H]2C(C)(C)[C@@H](O)CC[C@]2(C)[C@H]1C/C=C(\C)C=O
5 | > 10 µM | CC1=C2C[C@@H]3[C@](C)(CCC[C@]3(C)O)C[C@@H]2OC1=O
6 | > 10 µM | CC1=C2C[C@@H]3[C@](C)(CCC[C@]3(C)O)C[C@]2(O)OC1=O
7 | > 10 µM | C=C1CC[C@@H]2[C@](C)(O)C[C@@]3(O)OC(=O)C(C)=C3[C@@]2(O)C1
8 | 0.47 µM | C[C@@H]1C[C@H]2[C@@H]3CCC4=CC(=O)C=C[C@]4(C)[C@@]3(F)[C@@H](O)C[C@]2(C)[C@@]1(O)C(=O)CO [DEXAMETHASONE]

Row | Compound | IC50
9 | COC(=O)/C(C)=C1\C(=O)[C@H](O)[C@]2(C)C3=C(C[C@@H]4[C@]5(OC(=O)C6=C5C[C@H]5[C@](O)(COC(=O)/C(C)=C/COC(=O)CCC(=O)OC6)[C@H]6C[C@H]6[C@]45C)[C@H]31)[C@H]1C[C@H]12 [SHIZUKAOL B] | 0.15 µM
10 | COC(=O)/C(C)=C1/C(=O)[C@H](O)[C@]2(C)C3=C1[C@]14OC(=O)C(COC(C)=O)=C1C[C@H]1C[C@H]5C[C@H]5[C@]1(C)[C@@H]4C[C@]3(O)[C@H]1C[C@H]12 [SHIZUKAOL D] | 7.22 µM
